# Measured values collected from several papers.
# Protocols differ between the studies behind these lines.
# Organism: Candida albicans
# Effect on: microbial growth
Structure (SMILES),test,system,setting,MIC
O=C(CCc1ccc(O)c(O)c1)NCCCCCCCC[P+](c1ccccc1)(c1ccccc1)c1ccccc1.[Br-],broth dilution,ATCC90028,24 h,> 32 µg/mL
NOCC(=O)O,,SC5314,,1000 µg/mL
O=C(CCCCCCCCCC[P+](c1ccccc1)(c1ccccc1)c1ccccc1)Nc1cc(O)c(O)c(O)c1.[Br-],broth dilution,ATCC90028,24 h,8 µg/mL
CC1=NN(CNc2ccc(Cl)cc2)C(=O)C1=NNn1c(-c2ccccc2)nc2ccccc2c1=O,broth dilution,,,51.5 µM
N=C(N)NCc1ccc(NC(=O)C23CCC(C(=O)Nc4ccc(C5=CCN(C(=N)N)CC5)cc4)(CC2)CC3)cc1,broth dilution,,"48 h, clinical isolate",0.2 µg/mL
CC1=NN(CNc2ccc(C(=O)O)cc2)C(=O)C1=NNn1c(-c2ccccc2)nc2ccccc2c1=O,broth dilution,,,50.5 µM
O=C(CCCCCCCC[P+](c1ccccc1)(c1ccccc1)c1ccccc1)Nc1cc(O)c(O)c(O)c1.[Br-],broth dilution,ATCC90028,24 h,> 32 µg/mL
CCc1nc(N)nc(N)c1C#CCc1cc(OC)ccc1OC,resazurin,,,250 µM
OC(Cn1cncn1)(Cn1cncn1)c1ccc(F)cc1F,broth dilution,ATCC10231,,1 µg/mL
CC(=O)NCN1N=C(C)C(=NNn2c(-c3ccccc3)nc3ccccc3c2=O)C1=O,broth dilution,,,120 µM
C[C@@H]1[C@H](O)[C@@H](C)/C=C/C=C/C=C/C=C/C=C/C=C/C=C/[C@H](O[C@@H]2O[C@H](C)[C@@H](O)[C@H](N)[C@@H]2O)C[C@@H]2O[C@](O)(C[C@@H](O)C[C@@H](O)[C@H](O)CC[C@@H](O)C[C@@H](O)CC(=O)O[C@H]1C)C[C@H](O)[C@H]2C(=O)O,,ATCC90028,,0.63 µg/mL
O=C(Cc1ccc(O)c(O)c1)NCCCCCCCC[P+](c1ccccc1)(c1ccccc1)c1ccccc1.[Br-],broth dilution,ATCC90028,24 h,> 32 µg/mL
C[C@@H]1[C@H](O)[C@@H](C)/C=C/C=C/C=C/C=C/C=C/C=C/C=C/[C@H](O[C@@H]2O[C@H](C)[C@@H](O)[C@H](N)[C@@H]2O)C[C@@H]2O[C@](O)(C[C@@H](O)C[C@@H](O)[C@H](O)CC[C@@H](O)C[C@@H](O)CC(=O)O[C@H]1C)C[C@H](O)[C@H]2C(=O)O,broth dilution,,,0.25 µg/mL
CCOC(=O)CON,,SC5314,,32 µg/mL
CC1=NN(CNc2c(O)c(S(=O)(=O)O)cc3ccccc23)C(=O)C1=NNn1c(-c2ccccc2)nc2ccccc2c1=O,broth dilution,,,41.8 µM
O=C(CCc1cc(O)c(O)c(O)c1)NCCCCCCCC[P+](c1ccccc1)(c1ccccc1)c1ccccc1.[Br-],broth dilution,ATCC90028,24 h,> 32 µg/mL
